Experimental data from ChEMBL document CHEMBL1148289, “Computer-aided design, synthesis, and anti-HIV-1 activity in vitro of 2-alkylamino-6-[1-(2,6-difluorophenyl)alkyl]-3,4-dihydro-5-alkylpyrimidin-4(3H)-ones as novel potent non-nucleoside reverse transcriptase inhibitors, also active against the Y181C variant” (J Med Chem, 2004).

How the values were obtained:
[1] = molecular target: Human immunodeficiency virus type 1 reverse transcriptase (Human immunodeficiency virus 1, UniProt Q72547); assay: Inhibitory concentration required to inhibit the HIV-1 reverse transcriptase activity
Procedure, shortened: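 Purified recombinant HIV-1 RT, RNA-dependent polymerase activity. Template/primer poly(rC)-oligo(dG)12–18 at 0.5 OD260 unit/mL, with [3H]dGTP. Incubated 30 min at 37 °C, then acid-insoluble radioactivity counted on glass fiber filters. IC50 is the dose halving activity. Mean of at least two experiments.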

MT4 [2] = assay: Effective dose required to achieve protection of MT-4 cells from HIV-1 induced cytopathogenicity; type: functional, cell-based; conditions: Homo sapiens
Procedure, shortened: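 MT-4 cells (RPMI 1640, 10% FCS, 37 °C, 5% CO2), 1 × 10^4 per well, were infected with 100 CCID50 of HIV-1 IIIB in the presence of graded compound concentrations. Compounds came from 200 mM DMSO stocks diluted into medium. After 4 days at 37 °C, viable cells were counted by MTT. The value is the dose giving 50% protection, as a mean of at least two experiments.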

MT4 [3] = assay: Cytotoxic concentration required to reduce the viability of mock-infected MT-4 cells; type: functional; conditions: Homo sapiens
Procedure, shortened: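 Mock-infected MT-4 cells, 1 × 10^4 per well, were exposed to graded compound concentrations in parallel with the antiviral assay. Compounds came from 200 mM DMSO stocks diluted into medium. After 4 days at 37 °C, viability was measured by MTT. The value is the dose reducing viability by 50%, as a mean of at least two experiments.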

[4] = Ratio of CC50 to that EC50 in mock infected cells; type: functional
Procedure, shortened: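 Selectivity index is the ratio of CC50 (mock-infected MT-4 viability, MTT, 4 days) to EC50 (protection of HIV-1 IIIB-infected MT-4 cells, MTT, 4 days), both from parallel assays.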

MT4 [5] = assay: Effective dose required to achieve protection of MT-4 cells from Y181C HIV-1 induced cytopathogenicity; type: functional, cell-based; conditions: Homo sapiens
Procedure, shortened: (§1)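 MT-4 cells (1 × 10^4/well) in RPMI 1640 with 10% FCS, infected with 100 CCID50 of HIV-1 (IIIB wild type or Y181C), compounds from DMSO stock diluted in medium at various concentrations. After 4 days at 37 °C, viable cells counted by MTT. EC50 is the dose giving 50% protection from virus cytopathicity. Mean of at least two experiments.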

[6] = Ratio of wild type IIIB to that of Y181C HIV-1 induced cytopathogenicity; type: functional
MT4 [7] = assay: Effective dose required to achieve protection of MT-4 cells from wild type IIIB HIV-1 induced cytopathogenicity; type: functional, cell-based; conditions: Homo sapiens; procedure, shortened: as §1

| Compound | IC50 [1] [nM] | EC50 (MT4 [2]) [nM] | CC50 (MT4 [3]) [nM] | Selectivity index [4] | EC50 (MT4 [5]) [nM] | Ratio [6] | EC50 (MT4 [7]) [nM] |
| --- | --- | --- | --- | --- | --- | --- | --- |
| CC(c1cc(=O)[nH]c(NC2CCCC2)n1)c1c(F)cccc1F (stereo not drawn) | 40 | 30 | 76000 | 3500 |  |  |  |
| CC(c1cc(=O)[nH]c(SC2CCCC2)n1)c1c(F)cccc1F (stereo not drawn) | 30 | 30 | > 200000 | >6666 |  |  |  |
| Cc1c(C(C)c2c(F)cccc2F)nc(NC2CCCC2)[nH]c1=O (stereo not drawn) | 35 | 20 | 90000 | 4500 | 160 | 5.3 | 30 |
| CCOCn1c(Cc2ccccc2)c(C(C)C)c(=O)[nH]c1=O [EMIVIRINE] |  |  | 200000 | 6666 |  |  |  |
| Cc1ccnc2c1NC(=O)c1cccnc1N2C1CC1 [NEVIRAPINE] |  |  |  |  | > 30000 | > 81 |  |
| Cc1c(Cc2c(F)cccc2F)nc(SC2CCCC2)[nH]c1=O |  |  | > 200000 | > 2500 |  |  |  |
| Cc1c(Cc2c(F)cccc2F)nc(NC2CCCC2)[nH]c1=O | 30 | 20 | > 200000 | >10000 |  |  |  |
| O=c1cc(Cc2c(F)cccc2F)nc(NC2CCCC2)[nH]1 | 70 | 90 | > 200000 | >2222 |  |  |  |
| Cc1c(C(C)c2c(F)cccc2F)nc(SC2CCCC2)[nH]c1=O (stereo not drawn) |  | 6 | > 200000 | >33333 | 200 | 13 | 15 |
| O=C1Nc2ccc(Cl)cc2[C@@](C#CC2CC2)(C(F)(F)F)O1 |  |  |  |  |  | 6 |  |
| O=c1cc(Cc2c(F)cccc2F)nc(SC2CCCC2)[nH]1 |  |  | > 200000 | >2500 |  |  |  |
